The species named for assay [1] is Canis familiaris. The experiment in a line: (§1) Intraurethral pressure (IUP) in Beagle dogs values are expressed as pseudo pA2 values. Conditions: Canis lupus familiaris, Urethra, read-out: pA2 (converted).
For assay [2], the species on record is Rattus norvegicus. The experiment in a line: Antagonist dissociation constant in rat spleen. As to conditions: read-out: pA2 (converted).
Assay [3] is filed under the species Canis familiaris. The experiment in a line: Antagonist dissociation constant in dog prostate. As to conditions: Canis lupus familiaris, Prostate gland, read-out: pA2 (converted).
The species named for assay [4] is Rattus norvegicus. The experiment in a line: Antagonist dissociation constant in rat vas deferens. As to conditions: read-out: pA2 (converted).
Assay [5] concerns the target T1, Alpha-1A adrenergic receptor (Rattus norvegicus, UniProt P43140).
T1 sequence (P43140 whole entry): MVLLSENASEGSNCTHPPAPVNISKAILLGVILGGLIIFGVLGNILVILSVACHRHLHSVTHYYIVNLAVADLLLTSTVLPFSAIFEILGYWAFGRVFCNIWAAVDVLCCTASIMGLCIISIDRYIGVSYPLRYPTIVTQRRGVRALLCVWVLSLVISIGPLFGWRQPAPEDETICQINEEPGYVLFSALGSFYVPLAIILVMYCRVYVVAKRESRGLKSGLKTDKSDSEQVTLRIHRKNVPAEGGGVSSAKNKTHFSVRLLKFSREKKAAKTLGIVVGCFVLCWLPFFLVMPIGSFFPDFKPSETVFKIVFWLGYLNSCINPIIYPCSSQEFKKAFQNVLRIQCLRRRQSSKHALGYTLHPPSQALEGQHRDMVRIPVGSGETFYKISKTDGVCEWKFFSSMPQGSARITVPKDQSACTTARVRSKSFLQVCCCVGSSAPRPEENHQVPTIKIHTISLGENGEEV
The experiment in a line: In vitro binding affinity using [3H]prazosin as radioligand against alpha-1A adrenergic receptor. The method in brief: (§2)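 Binding to pharmacologically defined α1A site in rat submaxillary gland membranes; [3H]-prazosin ~200 pM, nonspecific binding with 10^-5 M phentolamine (final); ~0.1 mg protein per tube in 50 mM Tris-HCl pH 7.4, 60 min at 25 °C.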

Assay [6] has as its target T2, Alpha-1B adrenergic receptor (Mesocricetus auratus, UniProt P18841).
T2 sequence (P18841 whole entry): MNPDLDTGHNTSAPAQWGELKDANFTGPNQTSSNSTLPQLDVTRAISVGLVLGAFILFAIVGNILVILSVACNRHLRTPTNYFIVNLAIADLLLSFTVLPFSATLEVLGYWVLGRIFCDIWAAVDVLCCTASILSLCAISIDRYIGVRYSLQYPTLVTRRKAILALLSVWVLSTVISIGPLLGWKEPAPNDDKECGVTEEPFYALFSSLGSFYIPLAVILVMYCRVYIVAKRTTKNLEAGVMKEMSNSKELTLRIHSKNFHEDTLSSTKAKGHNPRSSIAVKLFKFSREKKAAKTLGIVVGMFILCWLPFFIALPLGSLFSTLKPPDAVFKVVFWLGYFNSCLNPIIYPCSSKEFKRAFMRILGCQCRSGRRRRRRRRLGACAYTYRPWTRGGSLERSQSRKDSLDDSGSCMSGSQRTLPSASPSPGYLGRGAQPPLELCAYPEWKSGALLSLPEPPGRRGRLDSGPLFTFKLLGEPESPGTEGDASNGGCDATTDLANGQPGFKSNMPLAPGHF
The experiment in a line: In vitro binding affinity using [3H]prazosin as radioligand against alpha-1B adrenergic receptor expressed in LTK cell. It is filed as cell-based. The method in brief:
(§3)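 Membranes from mouse LTK- fibroblasts stably expressing cloned hamster α1B or rat α1D, grown in roller bottles, frozen in liquid N2 and stored at -70 °C. Incubated with [3H]-prazosin ~200 pM, ~0.1 mg protein per tube, in 50 mM Tris-HCl pH 7.4 for 60 min at 25 °C; nonspecific binding defined by 10^-5 M phentolamine (final).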

The species entered for assay [7] is Rattus norvegicus. The experiment in a line: Determination of Pseudo pED50 in Spontaneously Hypertensive Rat (SHR) model. Number determinations => 3. It is filed as functional. The method in brief: (§4)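 Male SHR (300-325 g), briefly anesthetized with Penthrane, catheterized in femoral artery (MAP) and vein (dosing). After 2.5 h recovery and a 30 min predose control period, one iv antagonist dose per rat in an ascending paradigm; MAP and HR recorded over 60 min. Trapezoidal AUC of percent change in MAP (T60 AUC); ED50 is the dose lowering MAP by 50% of normotensive.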

Assay [8] deals with T3, Alpha-1D adrenergic receptor (Rattus norvegicus, UniProt P23944).
T3 sequence (P23944 whole entry): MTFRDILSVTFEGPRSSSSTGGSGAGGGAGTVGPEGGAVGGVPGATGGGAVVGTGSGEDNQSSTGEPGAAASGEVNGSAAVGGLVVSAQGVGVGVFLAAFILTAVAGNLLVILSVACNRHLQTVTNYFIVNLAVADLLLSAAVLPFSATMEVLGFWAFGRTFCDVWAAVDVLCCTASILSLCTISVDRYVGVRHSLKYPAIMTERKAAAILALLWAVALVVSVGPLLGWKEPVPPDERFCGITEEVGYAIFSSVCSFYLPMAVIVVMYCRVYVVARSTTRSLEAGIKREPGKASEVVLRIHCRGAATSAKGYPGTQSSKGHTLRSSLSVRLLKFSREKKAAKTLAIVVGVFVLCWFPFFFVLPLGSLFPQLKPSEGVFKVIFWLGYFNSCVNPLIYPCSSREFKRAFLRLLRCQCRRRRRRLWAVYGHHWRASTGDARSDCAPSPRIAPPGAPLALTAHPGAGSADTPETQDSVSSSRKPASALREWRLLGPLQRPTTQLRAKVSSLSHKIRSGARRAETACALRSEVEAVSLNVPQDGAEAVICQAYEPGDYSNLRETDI
The experiment in a line: In vitro binding affinity using [3H]prazosin as radioligand against alpha-1D adrenergic receptor expressed in LTK cell. It is filed as cell-based. An outline of the steps: as §3

The species named for a further assay is Cricetulus griseus. The experiment in a line: Ratio between Ki(alpha-1b)/Ki(alpha1A).
In assay [9] the target is T1, Alpha-1A adrenergic receptor. The experiment in a line: In vitro binding affinity using [3H]prazosin as radioligand against adrenoceptor alpha 1A. An outline of the steps:
as §2

Assay [10] concerns the target T2, Alpha-1B adrenergic receptor. The experiment in a line: In vitro binding affinity using [3H]prazosin as radioligand against adrenoceptor alpha 1b expressed in LTK cell. It is filed as cell-based. The method in brief:
as §3

Assay [11] has as its target T3, Alpha-1D adrenergic receptor. The experiment in a line: In vitro binding affinity using [3H]prazosin as radioligand against adrenoceptor alpha 1d expressed in LTK cell. It is filed as cell-based. The method in brief: as §3
Assay [12] is filed under the species Rattus norvegicus. The experiment in a line: Antagonist dissociation constant in rat spleen, number of determinations => 3. Conditions: read-out: pA2 (converted).
For assay [13], the species on record is Canis familiaris. The assay is described as §1. Type of assay: functional, Canis lupus familiaris, Urethra.
Assay [14] is filed under the species Rattus norvegicus. The experiment in a line: Pseudo ED50 in Spontaneously Hypertensive Rat (SHR) model. Number determinations => 3. It is filed as functional. An outline of the steps:
as §4

For assay [15], the species on record is Rattus norvegicus. The experiment in a line: Antagonist dissociation constant in rat vas deferens, number of determinations => 3. As to conditions: read-out: pA2 (converted).
For assay [16], the species on record is Rattus norvegicus. The experiment in a line: Pseudo ED50 in Spontaneously Hypertensive Rat (SHR) model. Type of assay: functional. The method in brief: as §4
The species entered for assay [17] is Rattus norvegicus. The experiment in a line: Determination Pseudo pED50 in Spontaneously Hypertensive Rat (SHR) model. Type of assay: functional. The method in brief: as §4
For assay [18], the species on record is Canis familiaris. The experiment in a line: Antagonist dissociation constant in dog prostate, number of determinations => 3. As to conditions: Canis lupus familiaris, Prostate gland; read-out: pA2 (converted).

As for `COc1cccc2c1CC[C@H]1CN(CCn3c(=O)[nH]c4c(sc5ncccc54)c3=O)C[C@@H]21`, the Kb in the assay listed under Canis familiaris [1] is 5.62 nM; in the assay listed under Rattus norvegicus [2], 16.2 nM; in the assay listed under Canis familiaris [3], 1.66 nM; in the assay filed under Rattus norvegicus [4] it was 2.24 nM. Also, the results for the Ki in assay [5], in assay [6] and in assay [8] were 0.59 nM, 6.12 nM and 0.69 nM, respectively. Moreover, the pED50 in the assay listed under Rattus norvegicus [7] came to 5.35. In addition, the Selectivity ratio in the assay filed under Cricetulus griseus was 10.4.
Consider `COc1cccc2c1CC[C@H]1CN(CCn3c(=O)[nH]c4c(sc5ccc(Cl)nc54)c3=O)C[C@@H]21`, for which the Ki (commonly the equilibrium dissociation constant of an inhibitor or competing ligand from its target) in assay [9] turned out to be 0.38 nM; in assay [10], 4.15 nM; in assay [11], 0.61 nM.
For the molecule `COc1cc2nc(N3CCN(C(=O)C4CCCO4)CC3)nc(N)c2cc1OC` (stereo not given) [TERAZOSIN], the Kb in the assay filed under Rattus norvegicus [12] was 2.51 nM. For the same molecule, the IUP in the assay filed under Canis familiaris [13] amounted to 7.02. For the same molecule, the SHR in the assay listed under Rattus norvegicus [14] is 6.64.
Take `COc1cc2nc(N(C)CCCNC(=O)C3CCCO3)nc(N)c2cc1OC` (stereo not given) [ALFUZOSIN]: the Kb in the assay filed under Rattus norvegicus [15] was 24.5 nM; in the assay listed under Rattus norvegicus [12], 4.9 nM. The same molecule returned an IUP in the assay filed under Canis familiaris [13] of 6.87. Besides, in the assay filed under Rattus norvegicus [14], the SHR came to 6.58.
Regarding `COc1cccc2c1CC[C@H]1CN(CCn3c(=O)[nH]c4c(sc5cccnc54)c3=O)C[C@@H]21`, the Kb in the assay filed under Canis familiaris [1] was 6.76 nM; in the assay filed under Rattus norvegicus [2], 12.9 nM; in the assay listed under Canis familiaris [3], 0.776 nM; in the assay listed under Rattus norvegicus [4], 1.17 nM. For the same molecule, the values for the Ki in assay [6] and in assay [8] were 3.39 nM and 0.51 nM, respectively. Further, in the assay filed under Rattus norvegicus [16], the pED50 was 5.33.
For the molecule `COc1cc2nc(N3CCN(C(=O)C4COc5ccccc5O4)CC3)nc(N)c2cc1OC` (stereo not given) [DOXAZOSIN], the Kb in the assay listed under Canis familiaris [1] is 75.9 nM; in the assay filed under Rattus norvegicus [2] it was 0.309 nM; in the assay listed under Rattus norvegicus [4] it was 2.04 nM. This molecule also yielded a pED50 in the assay listed under Rattus norvegicus [17] of 6.5.
`COc1cccc2c1CC[C@H]1CN(CCn3c(=O)[nH]c4c(sc5ccncc54)c3=O)C[C@@H]21`: the Ki was 0.33 nM in assay [5], 4.63 nM in assay [6] and 0.28 nM in [8]. In addition, the Selectivity ratio in the assay listed under Cricetulus griseus was determined as 14.
The like results for `COc1cccc2c1CC[C@H]1CN(CCn3c(=O)[nH]c4c(sc5nc(C)c(C)nc54)c3=O)C[C@@H]21` were, in that order, 0.39 nM, 13.9 nM, 3.28 nM and 35.6.
The matching figures for `COc1cccc2c1CC[C@H]1CN(CCn3c(=O)[nH]c4c(sc5cccc(C#N)c54)c3=O)C[C@@H]21`: 3.3 nM, 35.8 nM, 6.6 nM and 10.8.
Take `COc1cccc2c1CC[C@H]1CN(CCn3c(=O)[nH]c4c(sc5cncnc54)c3=O)C[C@@H]21`: the Ki in [5] stood at 1.62 nM; in assay [6] it was 15.9 nM; in [8], 3.74 nM. Also, the Selectivity ratio in the assay filed under Cricetulus griseus amounted to 9.8.
On to `CCOc1ccccc1OCCN[C@H](C)Cc1ccc(OC)c(S(N)(=O)=O)c1` [TAMSULOSIN], for which the Ki in assay [10] was 0.2 nM. Moreover, the Kb is 0.339 nM in the assay filed under Rattus norvegicus [15] and 0.204 nM in the assay filed under Rattus norvegicus [12]. In addition, the IUP in the assay listed under Canis familiaris [13] is 8.87. This molecule showed an SHR in the assay listed under Rattus norvegicus [14] of 7.33.
Consider `COc1cccc2c1CC[C@H]1CN(CCn3c(=O)[nH]c4c(sc5ccc(Cl)cc54)c3=O)C[C@@H]21`, for which the Ki in [5] was determined as 0.44 nM; in assay [6], 1.91 nM; in assay [8] it was 0.31 nM. Also, in the assay filed under Cricetulus griseus, the Selectivity ratio worked out at 4.34.
On to `COc1cccc2c1CCC1CN(CCCCn3c(=O)[nH]c4c(sc5ccccc54)c3=O)CC21` (cis isomer), for which the Ki stood at 7.43 nM in [5], 9.95 nM in assay [6] and 4.77 nM in assay [8]. In addition, the Selectivity ratio in the assay listed under Cricetulus griseus worked out at 1.33.
Regarding `COc1cccc2c1CC[C@H]1CN(CCn3c(=O)[nH]c4c(sc5ncc(Cl)nc54)c3=O)C[C@@H]21`, the figures for the inhibition constant (Ki) in assay [9], in [10] and in assay [11] were 0.69 nM, 35.1 nM and 3.83 nM, respectively. Moreover, the Kb in the assay filed under Canis familiaris [18] is 0.447 nM; in the assay filed under Rattus norvegicus [15], 1.1 nM; in the assay filed under Rattus norvegicus [12], 44.7 nM. Also, the IUP in the assay filed under Canis familiaris [13] worked out at 8.28. Moreover, the SHR in the assay listed under Rattus norvegicus [14] worked out at 4.77.
Regarding `COc1cccc2c1CC[C@H]1CN(CCn3c(=O)[nH]c4c(sc5ncncc54)c3=O)C[C@@H]21`, the results for the Ki in assay [5], in assay [6] and in assay [8] were 0.68 nM, 15.5 nM and 2.08 nM, respectively. Also, the Selectivity ratio in the assay filed under Cricetulus griseus was 22.8.
The like results for `COc1cccc2c1CC[C@H]1CN(CCn3c(=O)[nH]c4c(sc5c(Cl)ccnc54)c3=O)C[C@@H]21` were, in that order, 3.13 nM, 61.6 nM, 4.16 nM and 19.7.
